How the values were obtained:
Format in all cases: cell-based
[1] = target: T1, Nucleotide-binding oligomerization domain-containing protein 2 (Homo sapiens, UniProt Q9HC29); test: Antagonist activity at human NOD2 expressed in HEK-Blue cells assessed as inhibition of MDP-stimulated cell activation at 5 uM preincubated for 3 hrs followed by MDP addition measured after 20 hrs by SEAP reporter gene assay
[2] = target: T2, Nucleotide-binding oligomerization domain-containing protein 1 (Homo sapiens) (UniProt Q9Y239); test: Antagonist activity at human NOD1 expressed in HEK-blue cells assessed as inhibition of C12-iE-DAP-stimulated cell activation at 5 uM preincubated for 3 hrs followed by C12-iE-DAP addition measured after 20 hrs by SEAP reporter gene assay
T2 sequence (whole entry): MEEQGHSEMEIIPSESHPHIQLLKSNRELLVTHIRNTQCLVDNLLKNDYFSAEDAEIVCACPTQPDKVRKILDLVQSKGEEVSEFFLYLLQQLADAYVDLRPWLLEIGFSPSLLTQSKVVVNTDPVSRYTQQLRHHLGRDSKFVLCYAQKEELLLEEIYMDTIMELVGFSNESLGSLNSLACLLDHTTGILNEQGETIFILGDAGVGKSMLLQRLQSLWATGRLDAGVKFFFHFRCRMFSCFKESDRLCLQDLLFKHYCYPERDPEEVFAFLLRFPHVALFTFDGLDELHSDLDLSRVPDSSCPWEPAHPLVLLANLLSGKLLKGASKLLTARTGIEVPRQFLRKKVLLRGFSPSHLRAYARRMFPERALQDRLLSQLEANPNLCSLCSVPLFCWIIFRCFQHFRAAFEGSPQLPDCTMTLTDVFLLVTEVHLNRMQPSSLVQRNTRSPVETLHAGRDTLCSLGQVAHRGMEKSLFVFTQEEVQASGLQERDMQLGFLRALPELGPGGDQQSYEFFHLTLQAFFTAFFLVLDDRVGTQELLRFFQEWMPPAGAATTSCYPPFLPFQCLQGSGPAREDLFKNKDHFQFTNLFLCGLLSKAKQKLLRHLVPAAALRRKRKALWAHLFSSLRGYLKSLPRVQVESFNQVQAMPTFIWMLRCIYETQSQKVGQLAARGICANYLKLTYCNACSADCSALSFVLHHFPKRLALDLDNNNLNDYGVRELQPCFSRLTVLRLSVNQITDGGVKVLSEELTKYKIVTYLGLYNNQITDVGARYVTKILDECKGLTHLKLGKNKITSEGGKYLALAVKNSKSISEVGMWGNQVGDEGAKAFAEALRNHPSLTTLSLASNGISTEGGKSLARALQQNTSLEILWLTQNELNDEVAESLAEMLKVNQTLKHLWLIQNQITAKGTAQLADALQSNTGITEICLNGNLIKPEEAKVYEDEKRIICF

[3] = target: T2, Nucleotide-binding oligomerization domain-containing protein 1 (Homo sapiens); test: Antagonist activity at human NOD1 expressed in HEK-Blue cells assessed as inhibition of C12-iE-DAP-stimulated cell activation at 10 uM preincubated for 3 hrs followed by C12-iE-DAP addition measured after 20 hrs by SEAP reporter gene assay
How it was run: (§1)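 HEK-Blue hNOD1 or hNOD2 cells preincubated with compound 3 h, then stimulated 20 h with C12-iE-DAP 50 ng/mL (NOD1) or MDP 100 ng/mL (NOD2); SEAP in supernatant quantified. Primary screen at 10 μM, hits repeated in triplicate; IC50 from dose-response, mean ± SD (n = 3), only for compounds reaching ≥50% inhibition at the screening concentration.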

[4] = target: T1, Nucleotide-binding oligomerization domain-containing protein 2; test: Antagonist activity at human NOD2 expressed in HEK-Blue cells assessed as inhibition of MDP-stimulated cell activation at 10 uM preincubated for 3 hrs followed by MDP addition measured after 20 hrs by SEAP reporter gene assay; how it was run: as §1

T1 sequence (Q9HC29 whole entry, the tested form may be a part): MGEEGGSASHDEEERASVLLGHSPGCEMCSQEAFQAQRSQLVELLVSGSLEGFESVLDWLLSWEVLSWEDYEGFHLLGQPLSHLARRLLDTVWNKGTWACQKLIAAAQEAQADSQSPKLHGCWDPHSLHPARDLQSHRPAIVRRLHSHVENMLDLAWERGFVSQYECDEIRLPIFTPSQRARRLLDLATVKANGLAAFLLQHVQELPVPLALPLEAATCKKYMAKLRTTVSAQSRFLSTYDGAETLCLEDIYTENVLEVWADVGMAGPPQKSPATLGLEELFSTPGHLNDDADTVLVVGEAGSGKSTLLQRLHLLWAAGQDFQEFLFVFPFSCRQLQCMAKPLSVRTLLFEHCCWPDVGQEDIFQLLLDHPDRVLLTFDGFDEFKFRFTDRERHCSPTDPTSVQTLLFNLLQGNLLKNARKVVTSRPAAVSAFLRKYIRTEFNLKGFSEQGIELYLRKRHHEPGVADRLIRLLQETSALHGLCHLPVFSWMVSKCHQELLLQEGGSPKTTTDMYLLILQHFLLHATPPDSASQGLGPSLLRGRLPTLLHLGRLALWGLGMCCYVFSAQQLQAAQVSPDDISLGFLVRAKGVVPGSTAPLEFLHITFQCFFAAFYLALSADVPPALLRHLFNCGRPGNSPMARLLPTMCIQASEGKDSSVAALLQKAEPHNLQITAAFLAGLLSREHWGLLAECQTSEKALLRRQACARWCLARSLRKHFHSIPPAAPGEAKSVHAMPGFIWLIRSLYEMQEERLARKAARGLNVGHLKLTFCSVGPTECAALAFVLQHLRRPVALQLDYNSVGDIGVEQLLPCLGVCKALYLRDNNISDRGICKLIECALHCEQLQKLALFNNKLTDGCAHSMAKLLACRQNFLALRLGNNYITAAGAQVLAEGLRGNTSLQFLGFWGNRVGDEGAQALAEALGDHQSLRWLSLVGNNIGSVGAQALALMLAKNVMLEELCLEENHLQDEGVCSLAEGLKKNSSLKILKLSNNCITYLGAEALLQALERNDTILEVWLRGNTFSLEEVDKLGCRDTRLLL

SMILES | inhibition [1] | inhibition [2] | inhibition [3] | inhibition [4]
COC(=O)CC[C@H]1NC(=O)c2cc(Oc3ccccc3)c(NC(=O)Nc3ccc(F)cc3)cc2NC1=O |  |  | -9.85% | 0.22%
COC(=O)CC[C@H]1NC(=O)c2cc(Oc3cccc(N(C)C)c3)c(NC(=O)COCc3ccc(F)cc3Cl)cc2NC1=O | 12.8% | 20.1% | 38.6% | 13.5%
COC(=O)CC[C@H]1NC(=O)c2cc(Oc3ccc(C)c(C)c3)c(NC(=O)COCc3ccccc3)cc2NC1=O |  |  | 73.8% | 54.4%
COC(=O)CC[C@@H]1NC(=O)c2cc(Oc3cccc(N(C)C)c3)c(NC(=O)COCc3ccc(F)cc3Cl)cc2NC1=O | 10.3% | 29.3% |  | 
COC(=O)CCC1NC(=O)c2cc(Cl)ccc2N(C)C1=O (stereo not drawn) |  |  |  | 1.87%
COC(=O)CCC1NC(=O)c2cc(Cl)ccc2N(CC2CC2)C1=O (stereo not drawn) |  |  | -3.06% | -2.7%
COC(=O)CC[C@H]1NC(=O)c2cc(Oc3cccc4ccccc34)c(NC(=O)C3CC3)cc2NC1=O |  |  | 6.34% | -0.3%
CCCNC(=O)CC[C@@H]1NC(=O)c2cc(Oc3cccc(N(C)C)c3)c(NC(=O)COCc3ccccc3)cc2NC1=O | 34.5% | 46.1% |  | 
COC(=O)CC[C@H]1NC(=O)c2cc(OC)c(NC(=O)c3cc(C(F)(F)F)cc(C(F)(F)F)c3)cc2NC1=O |  |  |  | -5.32%
CCCCN(CCCC)c1cc2c(cc1NC(=O)/C=C/c1ccc(F)cc1Cl)NC(=O)[C@@H](CCC(=O)OC)NC2=O |  |  | 76.5% | 60.8%
CCCCCCCCCCCCNCC(=O)Nc1cc2c(cc1Oc1cccc(N(C)C)c1)C(=O)N[C@H](CCC(=O)OC)C(=O)N2 |  |  | 7.37% | -3.92%
CN1CCN(C(=O)CC[C@H]2NC(=O)c3cc(Oc4cccc(N(C)C)c4)c(NC(=O)COCc4ccccc4)cc3NC2=O)CC1 | 38.8% | 21.7% |  | 
COC(=O)CC[C@H]1NC(=O)c2cc(Cl)ccc2NC1=O |  |  | 38% | 28.9%
COC(=O)CC[C@H]1NC(=O)c2cc(N3CCOCC3)c(NC(=O)Cc3ccccc3)cc2NC1=O |  |  | 13% | 50.9%
O=C(CC[C@H]1NC(=O)c2cc(N3CCOCC3)c(NC(=O)C3CC3)cc2NC1=O)NC1CCCc2ccccc21 (stereo partly drawn) |  |  | 22.6% | 27.1%
CCCCCCCNC(=O)CC[C@H]1NC(=O)c2cc(Cl)ccc2NC1=O |  |  | -7.88% | 1.25%
CCCCCCCCCCCCNC(=O)CC[C@H]1NC(=O)c2cc(N3CCOCC3)c(NC(=O)C3CC3)cc2NC1=O |  |  | -0.69% | 7.9%
C=CC(=O)Nc1cc2c(cc1Oc1cccc(N(C)C)c1)C(=O)N[C@H](CCC(=O)OC)C(=O)N2 |  |  | 82.1% | 91.9%
CCCCCCCCCN1C(=O)[C@@H](CCC(N)=O)N(C)C(=O)c2ccc(Cl)cc21 |  |  | 22% | 29.5%
CCCCCCCCCCN1C(=O)C(CCC(=O)OC)NC(=O)c2cc(Cl)ccc21 (stereo not drawn) |  |  | 2.54% | -2.7%
COC(=O)CC[C@H]1NC(=O)c2cc(Oc3ccc(C)c(C)c3)c(NC(=O)C3CC3)cc2NC1=O |  |  | -9.9% | -4.24%
COC(=O)CC[C@H]1NC(=O)c2cc(N3CCOCC3)c(NC(=O)C3CC3)cc2NC1=O |  |  | 6.82% | 27%
CCCCCCCCCN1C(=O)[C@@H](CCC(=O)N[C@@H](C)C(N)=O)N(C)C(=O)c2ccc(Cl)cc21 |  |  | 17% | 27.7%
Cc1ccc(Oc2cc3c(cc2NC(=O)C2CC2)NC(=O)[C@@H](CCC(=O)O)NC3=O)cc1C |  |  |  | -3.78%
CCCCCCCCCN1C(=O)[C@@H](CCC(=O)OC)N(C)C(=O)c2ccc(Cl)cc21 |  |  | 31.3% | 34.1%

Now from value to molecule:

inhibition [1] | inhibition [2] | inhibition [3] | inhibition [4] | SMILES
31.6% | 38% |  |  | CN(C)c1cccc(Oc2cc3c(cc2NC(=O)COCc2ccc(C(F)(F)F)cc2)NC(=O)CNC3=O)c1
38.6% | 48.1% |  |  | COC(=O)CC[C@H]1NC(=O)c2cc(Oc3cccc(N(C)C)c3)c(NC(=O)COCc3ccsc3)cc2NC1=O
 |  |  | -2.95% | O=C(CC[C@H]1NC(=O)c2cc(N3CCOCC3)c(NC(=O)C3CC3)cc2NC1=O)NCCC1=CCCCC1
 |  | -7.62% |  | CCN(CC)C(=O)CC[C@@H]1C(=O)N(CCC(C)C)c2cc(Cl)ccc2C(=O)N1C
 |  |  | 1.94% | CCN(CC)C(=O)CC[C@H]1NC(=O)c2cc(Oc3cccc4ccccc34)c(NC(=O)/C=C\c3ccc(F)cc3Cl)cc2NC1=O
45.5% | 36% |  |  | COC(=O)CC[C@H]1NC(=O)c2cc(Oc3cccc(N(C)C)c3)c(NC(=O)COCc3ccc(Cl)c(Cl)c3)cc2NC1=O
 | 12.7% | 18.5% |  | CCCCCCCCCCCCCCCCCCNC(=O)CC[C@H]1NC(=O)c2cc(Oc3cccc(N(C)C)c3)c(NC(=O)COCc3ccccc3)cc2NC1=O
38.5% | 43.3% |  |  | C=CCOCC(=O)Nc1cc2c(cc1Oc1cccc(N(C)C)c1)C(=O)N[C@H](CCC(=O)OC)C(=O)N2
30.9% | 59.5% |  |  | COC(=O)CC[C@H]1NC(=O)c2cc(Oc3cccc(N(C)C)c3)c(NC(=O)COCc3ccc(Cl)cc3Cl)cc2NC1=O
 |  | -8.85% | 1.38% | CCN(CC)C(=O)CC[C@@H]1C(=O)N(CC2CC2)c2cc(Cl)ccc2C(=O)N1C
 |  | 66.4% | 76.6% | COC(=O)CC[C@H]1NC(=O)c2cc(OC)c(NC(=O)c3ccc4ccccc4c3)cc2NC1=O
 |  | -6.29% | -7.93% | CCCCN(CCCC)c1cc2c(cc1NC(C)=O)NC(=O)[C@@H](CCC(=O)OC)NC2=O
42.2% | 33.4% |  |  | CN(C)c1cccc(Oc2cc3c(cc2NC(=O)COCc2ccccc2)NC(=O)[C@@H](CCC(=O)N2CCNCC2)NC3=O)c1
 |  |  | -1.87% | COC(=O)CC[C@@H]1C(=O)Nc2cc(Cl)ccc2C(=O)N1C
 |  | 37.9% | 34.2% | COC(=O)CC[C@H]1NC(=O)c2cc(Oc3cccc4ccccc34)c(NC(=O)/C=C\c3ccc(F)cc3Cl)cc2NC1=O
29.8% | 42.4% |  |  | COC(=O)CC[C@H]1NC(=O)c2cc(Oc3ccccc3)c(NC(=O)COCc3ccc(C(F)(F)F)cc3)cc2NC1=O
 |  | 70.6% | 54.8% | NC(=O)CC[C@H]1NC(=O)c2cc(Oc3cccc4ccccc34)c(NC(=O)/C=C\c3ccc(F)cc3Cl)cc2NC1=O
24.8% | 34.9% |  |  | COC(=O)CC[C@H]1NC(=O)c2cc(Oc3cccc(N(C)C)c3)c(NC(=O)COCc3ccoc3)cc2NC1=O
 |  | 41.6% | 28.7% | NC(=O)CC[C@H]1NC(=O)c2cc(Oc3cccc4ccccc34)c(NC(=O)C3CC3)cc2NC1=O
 |  | -0.11% | 21.5% | CCN(CC)C(=O)CC[C@H]1NC(=O)c2cc(Cl)ccc2NC1=O
 |  | 3.86% | 7.76% | O=C(O)CC[C@H]1NC(=O)c2cc(Oc3cccc4ccccc34)c(NC(=O)/C=C\c3ccc(F)cc3Cl)cc2NC1=O
 |  | 29.7% | 17.8% | CCCCCCCCCN1C(=O)[C@@H](CCC(=O)N2CCOCC2)N(C)C(=O)c2ccc(Cl)cc21
 |  |  | -7.53% | CCN(CC)C(=O)CC[C@@H]1C(=O)Nc2cc(Cl)ccc2C(=O)N1C
 |  | 54.8% | 30.9% | CCCCCCCCCN1C(=O)[C@@H](CCC(=O)NCc2cccnc2)N(C)C(=O)c2ccc(Cl)cc21
18% | 22.2% |  |  | COC(=O)CC[C@H]1NC(=O)c2cc(Oc3cccc(N(C)C)c3)c(NC(=O)CCCc3ccccc3)cc2NC1=O
20.9% | -5.97% |  | 23.8% | COC(=O)CC[C@H]1NC(=O)c2cc(Oc3cccc(N(C)C)c3)c(NC(=O)COCc3ccccc3Cl)cc2NC1=O
 |  |  | 3.93% | CN(C)c1cccc(Oc2cc3c(cc2NC(=O)COCc2ccccc2)NC(=O)[C@@H](CCC(N)=O)NC3=O)c1

Reference: ChEMBL document CHEMBL4014339, “Discovery of 1,4-Benzodiazepine-2,5-dione (BZD) Derivatives as Dual Nucleotide Binding Oligomerization Domain Containing 1/2 (NOD1/NOD2) Antagonists Sensitizing Paclitaxel (PTX) To Suppress Lewis Lung Carcinoma (LLC) Growth in Vivo” (J Med Chem, 2017)
